In brackets after ≈: the same amount, converted by molar mass.
What was measured:
Type in all cases: functional
Candida albicans [1] = assay: Antifungal activity against azole-susceptible Candida albicans 5457 after 48 hrs; conditions: Candida albicans, 5457, 48 h
Procedure, shortened: (§1)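 Liquid microtiter broth assay in YPD, cells incubated 48 h at 30°C with drug (e.g. FLC 0.2–200 µg/ml; KTC 0.001–1.2 µg/ml). Growth read as OD620 and expressed relative to drug-free growth of the same strain. MIC50 taken as the first concentration reducing growth by 50%. Mean of three independent experiments, each in duplicate.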

Candida albicans [2] = assay: Antifungal activity against tac1/tac1 deficient Candida albicans SZY31 after 48 hrs; conditions: SZY31, 48 h; procedure, shortened: as §1
Candida albicans [3] = assay: Antifungal activity against azole-resistant Candida albicans 5674 after 48 hrs; conditions: Candida albicans, 5674, 48 h; procedure, shortened: as §1
Candida albicans [4] = assay: Antifungal activity against cdr2/cdr2 deficient Candida albicans STY7 after 48 hrs; conditions: STY7, 48 h; procedure, shortened: as §1
Candida albicans [5] = assay: Antifungal activity against cdr1/cdr1 deficient Candida albicans STY19 after 48 hrs; conditions: STY19, 48 h; procedure, shortened: as §1
Candida albicans [6] = assay: Antifungal activity against cdr1/cdr1/cdr2/cdr2 deficient Candida albicans STY31 after 48 hrs; conditions: STY31, 48 h; procedure, shortened: as §1
Candida albicans [7] = assay: Ratio of MIC50 for Candida albicans 5674 to MIC50 for cdr1/cdr1 deficient Candida albicans STY19
Procedure, shortened: (§2)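 Ratios use MIC50s from the YPD liquid microtiter assay (48 h, 30°C, OD620 growth relative to drug-free control). MIC50 is the first concentration giving a 50% growth reduction, as the mean of three independent experiments in duplicate. The MIC50 of one strain is divided by that of the other.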

Candida albicans [8] = assay: Ratio of MIC50 for Candida albicans 5674 to MIC50 for cdr2/cdr2 deficient Candida albicans STY7; procedure, shortened: as §2
Candida albicans [9] = assay: Ratio of MIC50 for Candida albicans 5674 to MIC50 for cdr1/cdr1/cdr2/cdr2 deficient Candida albicans STY31; procedure, shortened: as §2
Candida albicans [10] = assay: Ratio of MIC50 for Candida albicans 5674 to MIC50 for tac1/tac1 deficient Candida albicans SZY31; procedure, shortened: as §2
Candida albicans [11] = assay: Ratio of MIC50 for cdr1/cdr1 deficient Candida albicans STY19 to MIC50 for cdr1/cdr1/cdr2/cdr2 deficient Candida albicans STY31; procedure, shortened: as §2
Candida albicans [12] = assay: Antifungal activity against Candida albicans STY47 expressing cdr2 gene after 48 hrs; conditions: STY47, 48 h; procedure, shortened: as §1
Candida albicans [13] = assay: Ratio of MIC50 for Candida albicans 5674 to MIC50 for Candida albicans STY47 expressing cdr2 gene; procedure, shortened: as §2

SMILES | MIC50 (Candida albicans [1]) [mg/L] | MIC50 (Candida albicans [2]) [mg/L] | MIC50 (Candida albicans [3]) [mg/L] | MIC50 (Candida albicans [4]) [mg/L] | MIC50 (Candida albicans [5]) [mg/L] | MIC50 (Candida albicans [6]) [mg/L] | Ratio (Candida albicans [7]) | Ratio (Candida albicans [8]) | Ratio (Candida albicans [9]) | Ratio (Candida albicans [10]) | Ratio (Candida albicans [11]) | MIC50 (Candida albicans [12]) [mg/L] | Ratio (Candida albicans [13])
CCC(C)n1ncn(-c2ccc(N3CCN(c4ccc(OCC5COC(Cn6cncn6)(c6ccc(Cl)cc6Cl)O5)cc4)CC3)cc2)c1=O (stereo unspecified) [ITRACONAZOLE] | 0.0125 (≈ 0.0177 µM) | 0.0063 (≈ 0.00893 µM) | 0.2 (≈ 0.283 µM) | 0.2 (≈ 0.283 µM) | 0.025 (≈ 0.0354 µM) | 0.0004 (≈ 0.000567 µM) | 8 | 1 | 500 | – | – | – | –
CC/N=c1\cc2oc3cc(NCC)c(C)cc3c(-c3ccccc3C(=O)OCC)c-2cc1C.Cl [RHODAMINE 6G HYDROCHLORIDE] | 8 | 2 | 16 | 16 | 8 | 8 | – | – | – | – | – | – | –
CC(=O)N1CCN(c2ccc(OCC3COC(Cn4ccnc4)(c4ccc(Cl)cc4Cl)O3)cc2)CC1 (stereo unspecified) [KETOCONAZOLE] | 0.018 (≈ 0.0339 µM) | 0.009 (≈ 0.0169 µM) | 0.6 (≈ 1.13 µM) | 0.4 (≈ 0.753 µM) | 0.15 (≈ 0.282 µM) | 0.002 (≈ 0.00376 µM) | 4 | 1.5 | 300 | – | – | – | –
OCCN1CCN(CCCN2c3ccccc3Sc3ccc(C(F)(F)F)cc32)CC1 [FLUPHENAZINE] | 75 (≈ 171 µM) | 38 (≈ 86.9 µM) | 75 (≈ 171 µM) | 75 (≈ 171 µM) | 50 (≈ 114 µM) | 25 (≈ 57.1 µM) | 1.5 | 1 | – | 2 | 2 | – | –
OC(Cn1cncn1)(Cn1cncn1)c1ccc(F)cc1F [FLUCONAZOLE] | 3.1 (≈ 10.1 µM) | 6.2 (≈ 20.2 µM) | 150 (≈ 490 µM) | 100 (≈ 327 µM) | 25 (≈ 81.6 µM) | 0.4 (≈ 1.31 µM) | 6 | 1.5 | 375 | – | – | 6.3 (≈ 20.6 µM) | 16
C[C@@H]1[C@H](O)[C@@H](C)/C=C/C=C/C=C/C=C/C=C/C=C/C=C/[C@H](O[C@@H]2O[C@H](C)[C@@H](O)[C@H](N)[C@@H]2O)C[C@@H]2O[C@](O)(C[C@@H](O)C[C@@H](O)[C@H](O)CC[C@@H](O)C[C@@H](O)CC(=O)O[C@H]1C)C[C@H](O)[C@H]2C(=O)O [AMPHOTERICIN B] | 1 (≈ 1.08 µM) | 1 (≈ 1.08 µM) | 2 (≈ 2.16 µM) | 2 (≈ 2.16 µM) | 2 (≈ 2.16 µM) | 2 (≈ 2.16 µM) | – | – | – | – | – | – | –

From ChEMBL document CHEMBL1649166, “Relative contributions of the Candida albicans ABC transporters Cdr1p and Cdr2p to clinical azole resistance” (2009)
